Source: PMC4714953 (Antiviral therapy, 2015)
Read-outs that look alike come from different tables or passages of the source.

Tests used:
[1] = rat, dog and rhesus monkey; cited from earlier work
HCV RNA = experiment: Decline of HCV RNA in patients on vaniprevir; format: in vivo; details: genotype 1 chronic HCV patients
[2] = chimpanzees, 10 mg/kg oral, cited from earlier work
[3] = system: liver organic anion-transporting polypeptides; details: cited from earlier work
[4] = cited from earlier work; for AUC0–12: plasma
[5] = Hepatic vaniprevir concentration by core needle biopsy; format: in vivo, human; details: for concentration at 12 h / Kp at 6 h: human, liver, oral, mean; for concentration at 12 h: Liver concentration C12h, mean (one subject), 12 h post-dose day 4; for Kp at 6 h: Liver:plasma ratio C6h, 6 h post-dose day 4
Outline: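 Genotype 1 chronic HCV patients (n=3), non-cirrhotic, treatment-experienced, fixed sequence: 600 mg twice daily days 1–3 and a single dose on day 4, then after at least 30 days off drug, 300 mg on the same schedule. Ultrasound-guided core needle biopsy of the right hepatic lobe 6 or 12 h after the day-4 dose. Tissue weighed, stored at −70°C, homogenized in human EDTA plasma, extracted liquid–liquid at acidic pH, then LC-MS/MS (0.1–200 µg/g). Liver/plasma ratio calculated.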

[6] = Plasma vaniprevir pharmacokinetics; format: in vivo, human; details: for AUC(0-t) / Cmax / Tmax / half-life / concentration at 12 h: human, plasma, oral
Outline: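 Same patients and fixed-sequence regimen: 600 mg then 300 mg twice daily days 1–3, single dose on day 4, at least 30-day washout between periods. Day-4 plasma over the 12-h dosing interval. LC-MS/MS, linear 1–1,000 ng/ml, CV under 10%, accuracy within ±10.0%. AUC0–12, Cmax, C12h, Tmax and t½ derived using nominal times. Tmax as median (min–max), t½ as harmonic mean ±pseudo sd.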

[7] = 300 mg to 600 mg twice daily, day 4

concentration at 12 h ([5]; 300 mg, 300 mg twice daily): 29.4 µM
Kp at 6 h ([5]; 300 mg, 300 mg twice daily): 166
concentration at 12 h ([5]; 600 mg, 600 mg twice daily): 53.7 µM
Kp at 6 h ([5]; 600 mg, 600 mg twice daily): 67.3
Hepatic concentrations, 600 mg versus 300 mg twice daily regimen ([5]; mean liver concentrations at 6 and 12 h post-dose): twofold higher
Increase in plasma AUC0–12 with a twofold increase in dose [6, 7]: approximately fivefold
Increase in plasma C12h with a twofold increase in dose [6, 7]: approximately sevenfold
Increase in plasma Cmax with a twofold increase in dose [6, 7]: approximately fivefold
AUC(0-t) ([6]; 300 mg): 10.6 µM·h
Cmax ([6]; 300 mg): 2.6 µM
Tmax ([6]; 300 mg): 2 h
half-life ([6]; 300 mg): 378 ± 84 min
concentration at 12 h ([6]; 300 mg, C12 h, plasma trough, day 4, 300 mg twice daily, n=3, arithmetic mean ±SD [CV%]): 160 nM
concentration at 12 h ([6]; 300 mg, Plasma concentration C12h, mean, mean (one subject, Table 1), 300 mg twice daily, 12 h post-dose day 4): 120 nM
AUC(0-t) ([6]; 600 mg): 59.5 µM·h
Cmax ([6]; 600 mg): 13.5 µM
Tmax ([6]; 600 mg): 3 h
half-life ([6]; 600 mg): 216 ± 60 min
concentration at 12 h ([6]; 600 mg, C12 h, plasma trough, day 4, 600 mg twice daily, n=3, arithmetic mean ±SD [CV%]): 1110 nM
concentration at 12 h ([6]; 600 mg, Plasma concentration C12h, mean, mean (one subject, Table 1), 600 mg twice daily, 12 h post-dose day 4): 190 nM
Compound: CC[C@@H]1C[C@]1(NC(=O)[C@@H]1C[C@@H]2CN1C(=O)[C@H](C(C)(C)C)NC(=O)OCC(C)(C)CCCCc1cccc3c1CN(C3)C(=O)O2)C(=O)NS(=O)(=O)C1CC1 [vaniprevir]
Liver concentrations at 24 h post-dose [1]: 200 to 600 nM
Decline of HCV RNA by day 2 (HCV RNA; 300 mg twice daily): approximately 3 log
Decline of HCV RNA by day 2 (HCV RNA; 600 mg twice daily): approximately 4 log
Maximum liver concentration ([2]; reached at 12 h after dosing): 31 µM
Plasma AUC0–24 [2]: 5.2 µM/h
Liver organic anion-transporting polypeptides transport in vitro [3]: saturated at high concentrations
Plasma vaniprevir Tmax ([4]; humans): 1.5 to 3 h
AUC0–12 ([4]; 300 mg twice daily): 5.15 µM/h
AUC0–12 ([4]; 600 mg twice daily): 23.36 µM/h
